# Legend:
# [1] = Growth inhibition of HPV-16 transformed human CCD-1106 cells after 72 hrs by MTT assay; type: functional; conditions: CCD-1106, 72 h
# In short: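 Cells were seeded at 10,000 cells/well in keratinocyte serum-free medium with L-glutamine, bovine pituitary extract and EGF, at 37 °C under 5% CO2, and attached overnight. Eight drug concentrations were run with six in-plate replicates, DMSO <1%, for 72 h. MTT (0.5 mg/ml) was added for 2 h, formazan was dissolved in 90% isopropanol/10% DMSO and A590 was read. Growth is expressed relative to the untreated control.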
# [2] = biological target: Epidermal growth factor receptor (Homo sapiens) (UniProt P00533); assay: Inhibition of EGFR-mediated ERK2 phosphorylation in HPV-16 transformed human CCD-1106 cells at 111.8 uM after 30 mins by densitometric analysis; type: cell-based
# Epidermal growth factor receptor (Homo sapiens), sequence (P00533 whole entry): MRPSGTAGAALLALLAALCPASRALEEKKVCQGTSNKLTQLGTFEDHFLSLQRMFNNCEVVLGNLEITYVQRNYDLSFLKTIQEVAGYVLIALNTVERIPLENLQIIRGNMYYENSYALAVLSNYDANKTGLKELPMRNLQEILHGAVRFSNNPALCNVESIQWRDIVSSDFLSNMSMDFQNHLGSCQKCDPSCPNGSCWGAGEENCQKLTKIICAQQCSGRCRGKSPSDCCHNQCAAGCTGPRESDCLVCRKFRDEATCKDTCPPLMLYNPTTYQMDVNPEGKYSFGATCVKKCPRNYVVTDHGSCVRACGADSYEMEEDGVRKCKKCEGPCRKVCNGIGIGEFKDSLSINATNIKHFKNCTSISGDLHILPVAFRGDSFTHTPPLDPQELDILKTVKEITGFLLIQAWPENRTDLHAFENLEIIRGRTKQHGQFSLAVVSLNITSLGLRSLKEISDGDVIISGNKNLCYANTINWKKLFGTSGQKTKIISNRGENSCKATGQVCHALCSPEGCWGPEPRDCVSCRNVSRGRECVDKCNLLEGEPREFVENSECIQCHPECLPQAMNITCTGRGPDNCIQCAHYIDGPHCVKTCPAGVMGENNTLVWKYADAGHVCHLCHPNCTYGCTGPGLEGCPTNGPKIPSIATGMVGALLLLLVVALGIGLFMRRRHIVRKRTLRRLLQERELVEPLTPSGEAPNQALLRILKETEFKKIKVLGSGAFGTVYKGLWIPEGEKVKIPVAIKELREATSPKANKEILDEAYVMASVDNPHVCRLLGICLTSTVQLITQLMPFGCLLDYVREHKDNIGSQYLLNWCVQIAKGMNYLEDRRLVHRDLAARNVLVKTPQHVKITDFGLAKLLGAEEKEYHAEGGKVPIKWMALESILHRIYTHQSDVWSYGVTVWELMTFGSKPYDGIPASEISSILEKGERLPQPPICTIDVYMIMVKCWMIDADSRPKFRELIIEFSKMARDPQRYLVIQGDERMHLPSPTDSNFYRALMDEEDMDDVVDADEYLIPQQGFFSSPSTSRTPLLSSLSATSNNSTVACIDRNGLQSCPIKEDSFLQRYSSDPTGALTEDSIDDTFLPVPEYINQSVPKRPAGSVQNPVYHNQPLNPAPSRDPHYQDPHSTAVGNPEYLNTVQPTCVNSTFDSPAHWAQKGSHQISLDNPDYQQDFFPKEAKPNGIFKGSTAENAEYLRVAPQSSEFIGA
# In short: (§1)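 CCD-1106 cells were treated with compound for 30 min at 37 °C, then stimulated with EGF. Lysates were separated by SDS-PAGE, blotted to nitrocellulose and blocked in 3% BSA/NaTT. Blots were probed with p-ERK (E-4) or p-p38 (D-8) antibodies, detected by ECL and quantified by densitometry.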
# [3] = biological target: Epidermal growth factor receptor (Homo sapiens) (UniProt P00533); assay: Inhibition of phosphorylated EGFR dimerization in HPV-16 transformed human CCD-1106 cells at 118.1 uM after 30 mins by densitometric analysis; type: cell-based
# In short: (§2)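 CCD-1106 cells were exposed to compounds for 30 min at 37 °C, then stimulated with EGF 50 ng/mL for 10 min. They were cross-linked with 2 mM BS3 for 30 min at room temperature and quenched with Tris (pH 7.5). Lysates were run on SDS-PAGE and immunoblotted for phospho-EGFR (Tyr1173) and total EGFR. The ~340 kDa dimer band was quantified by densitometry against the no-inhibitor control.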
# [4] = biological target: Epidermal growth factor receptor (Homo sapiens) (UniProt P00533); assay: Inhibition of EGFR-mediated ERK1 phosphorylation in HPV-16 transformed human CCD-1106 cells at 111.8 uM after 30 mins by densitometric analysis; type: cell-based; in short: as §1
# [5] = Antioxidant activity in bovine brain assessed as inhibition of iron-ascorbate-induced lipid peroxidation by thiobarbituric acid test; type: functional, tissue-based, Bos taurus
# In short: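 Hit compounds were tested for inhibition of lipid peroxidation by the thiobarbituric acid (TBA) assay. Propyl gallate served as the standardizing positive control, tested at 100 µM.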
# [6] = biological target: Epidermal growth factor receptor (Homo sapiens) (UniProt P00533); assay: Inhibition of EGFR-mediated p38 phosphorylation in HPV-16 transformed human CCD-1106 cells at 111.8 uM after 30 mins by densitometric analysis; type: cell-based; in short: as §1
# [7] = biological target: Epidermal growth factor receptor (Homo sapiens) (UniProt P00533); assay: Inhibition of phosphorylated EGFR dimerization in HPV-16 transformed human CCD-1106 cells at 123.6 uM after 30 mins by densitometric analysis; type: cell-based; in short: as §2
# [8] = biological target: Epidermal growth factor receptor (Homo sapiens) (UniProt P00533); assay: Inhibition of EGFR-mediated ERK2 phosphorylation in HPV-16 transformed human CCD-1106 cells at 120.7 uM after 30 mins by densitometric analysis; type: cell-based; in short: as §1
# [9] = biological target: Epidermal growth factor receptor (Homo sapiens) (UniProt P00533); assay: Inhibition of EGFR-mediated ERK1 phosphorylation in HPV-16 transformed human CCD-1106 cells at 120.7 uM after 30 mins by densitometric analysis; type: cell-based; in short: as §1
Structure (SMILES),GI50 ([1]; read-out: GI50),GI50 ([1]; read-out: pGI50 (converted)),further results
CCOc1cc(/C=N\Nc2nc3c(c(=O)n(C)c(=O)n3C)n2Cc2ccc(Cl)cc2)ccc1O,5.21 µM,5.25 µM,
Cc1ccc(OCC(=O)N/N=C/c2c(OC(=O)c3ccccc3)ccc3ccccc23)cc1,9.33 µM,,inhibition [2]: 19%; inhibition [3]: 42%; inhibition [4]: 26%; IC50 [5]: 1250 µM; inhibition [6]: 12%
CCOc1cc(/C=N\Nc2nc3c(c(=O)n(C)c(=O)n3C)n2Cc2ccc(C)cc2)cc(OCC)c1OCC,9.83 µM,10 µM,
CCOc1cc(/C=N\Nc2nc3c(c(=O)n(C)c(=O)n3C)n2Cc2ccccc2[N+](=O)[O-])ccc1O,8.5 µM,8.51 µM,
CC(C)C(=O)NNC(=O)c1c(O)c2ccccc2n(C)c1=O,14.9 µM,,inhibition [7]: 16%; inhibition [8]: 33%; IC50 [5]: 3410 µM; inhibition [9]: 42%
CCOc1cc(/C=N\Nc2nc3c(c(=O)n(C)c(=O)n3C)n2Cc2ccc([N+](=O)[O-])cc2)cc(OCC)c1OCC,18.9 µM,19.1 µM,
CCOC(=O)c1ccccc1Cn1c(N/N=C\c2ccc(O)c(OCC)c2)nc2c1c(=O)n(C)c(=O)n2C,106 µM,107 µM,
CCOc1cc(/C=N\Nc2nc3c(c(=O)n(C)c(=O)n3C)n2Cc2ccccc2)cc(OCC)c1OCC,4.65 µM,4.68 µM,
CCOC(=O)c1ccccc1Cn1c(N/N=C\c2cc(OCC)c(OCC)c(OCC)c2)nc2c1c(=O)n(C)c(=O)n2C,48.3 µM,47.9 µM,
